Data reported in article PMC6644362 (ACS Omega, 2018).
Values joined by “and” are separate entries in the source; they are usually repeats but may differ in a detail not shown here. Identical values can stand only once.

How the values were obtained:
recombinant human TK2 [1] = biological target: T1, recombinant human TK2 (Homo sapiens, UniProt O00142); experiment: Intrinsic tryptophan fluorescence; format: binding; conditions: for Kd / ΔFmax: mean ± SD; for fa (fractional accessibility) / Ka (quenching constant of the accessible fraction): modified Stern–Volmer equation; for fractional initial accessible fluorescence: summary of Table 2, dTTP-bound or dTTP-free TK2; for quenching of the fluorescence emission on addition of ligand: titrated to dTTP-bound or dTTP-free TK2, 0.5–4000 μM
T1 sequence (O00142 56-265 limits assumed): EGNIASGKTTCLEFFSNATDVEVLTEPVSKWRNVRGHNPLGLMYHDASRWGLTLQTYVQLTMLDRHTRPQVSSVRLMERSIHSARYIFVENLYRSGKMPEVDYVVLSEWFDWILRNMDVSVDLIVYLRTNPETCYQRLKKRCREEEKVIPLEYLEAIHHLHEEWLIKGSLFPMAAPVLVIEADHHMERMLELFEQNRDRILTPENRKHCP

recombinant human TK2 [2] = biological target: T1, recombinant human TK2; experiment: Isothermal titration calorimetry; format: binding
Summary of the method: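 Calorimetry at 25 °C used 40 μM TK2 (dTTP-bound or dTTP-free) dialysed into 10 mM Tris/HCl pH 7.9, 1 mM MgCl2. Ligands were in dialysis buffer at 1–3 mM syringe concentration, also ATPγS into enzyme–dT/dC complexes. There was one 2 μL control injection, then 24 × 8 μL injections at 500 s intervals. Blanks were ligand into buffer and buffer into enzyme. Best-fit model per ligand; Kd = 1/KB.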

TK2 = conditions: feedback inhibition, enzyme kinetic experiments; cited from earlier work
[3] = biological target: human recombinant dC kinase (dCK) (Homo sapiens, UniProt P27707); experiment: ITC titration of ATPγS to dCK in the presence and absence of dC; format: binding
[4] = Kd (equilibrium binding constant), dTTP-bound TK2, one-site specific binding model
[5] = Kd (equilibrium binding constant), dTTP-free TK2, one-site specific binding model
[6] = dTTP-bound TK2, 2 μM TK2, 21 °C
[7] = dTTP-bound TK2, one-site specific binding model
[8] = dTTP-free TK2, one-site specific binding model
[9] = read-out: Kd (equilibrium binding constant), dTTP-bound TK2, one-site specific binding model
[10] = titrated to E–dC complex, 25 °C
[11] = titrated to E–dT complex, 25 °C

Chain of human recombinant dC kinase (dCK) (P27707 whole entry): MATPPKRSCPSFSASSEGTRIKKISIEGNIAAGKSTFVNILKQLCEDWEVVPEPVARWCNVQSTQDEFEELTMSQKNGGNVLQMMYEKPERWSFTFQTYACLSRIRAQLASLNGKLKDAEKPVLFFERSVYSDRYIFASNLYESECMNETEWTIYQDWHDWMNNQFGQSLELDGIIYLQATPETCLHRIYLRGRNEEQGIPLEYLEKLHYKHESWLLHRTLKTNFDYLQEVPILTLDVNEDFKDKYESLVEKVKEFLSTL

| Structure (SMILES) | Kd (recombinant human TK2 [1]; [4]) [µM] | Kd (recombinant human TK2 [1]; [5]) [µM] | fa (fractional accessibility) (recombinant human TK2 [1]; [6]) | ΔFmax (recombinant human TK2 [1]; [7]) | fa (fractional accessibility) (recombinant human TK2 [1]; dTTP-free TK2, 21 °C) | ΔFmax (recombinant human TK2 [1]; [8]) | fractional initial accessible fluorescence (recombinant human TK2 [1]) | quenching of the fluorescence emission on addition of ligand (recombinant human TK2 [1]) | Ka (quenching constant of the accessible fraction) (recombinant human TK2 [1]; [6]) [μM^–1] | Kd (recombinant human TK2 [1]; [9]) [µM] | further results |
| --- | --- | --- | --- | --- | --- | --- | --- | --- | --- | --- | --- |
| Nc1ccn([C@H]2C[C@H](O)[C@@H](CO)O2)c(=O)n1 [dC, deoxycytidine] | 3.35 ± 0.81 | 5.64 ± 1.2 | 0.29 ± 0.05 | 19.86 ± 0.94 | 0.40 ± 0.10 | 67.5 ± 2.9 | 20–40% | caused quenching | – | – | ΔH (enthalpy changes) (recombinant human TK2 [2]; dTTP-bound enzyme, 25 °C): –23.4 ± 0.7 kcal/mol; ΔS (entropy changes) (recombinant human TK2 [2]; dTTP-bound enzyme, 25 °C): –7.9 cal/mol/deg |
| Nc1ncnc2c1ncn2[C@@H]1O[C@H](CO[P@](=O)(O)O[P@](=O)(O)O[P@@](=O)(O)S)[C@@H](O)[C@H]1O [ATPγS, adenosine 5′-(gamma-thio) triphosphate] | – | – | – | – | – | – | – | – | – | – | binding to dCK alone (ITC) ([3]; absence of dC): does not bind; binding to the dCK–dC complex (ITC) ([3]; presence of dC): bind; Kd (recombinant human TK2 [2]; Kd (dissociation constant), titrated to E–dC complex, 25 °C): 20 µM; Kd (recombinant human TK2 [2]; Kd (dissociation constant), titrated to E–dT complex, 25 °C): 0.93 µM; ΔG (Gibbs free energy) (recombinant human TK2 [2]; [10]): –0.18 ± 0.01 kcal/mol; ΔH (enthalpy changes) (recombinant human TK2 [2]; [10]): –7.5 ± 0.5 kcal/mol; ΔS (entropy changes) (recombinant human TK2 [2]; [10]): –24.9 cal/mol/deg; binding constant (recombinant human TK2 [2]; titrated to E–dT complex): 1.1 × 10^6 M^–1; ΔG (Gibbs free energy) (recombinant human TK2 [2]; [11]): –8.2 ± 0.1 kcal/mol; ΔH (enthalpy changes) (recombinant human TK2 [2]; [11]): –19.4 ± 0.8 kcal/mol; ΔS (entropy changes) (recombinant human TK2 [2]; [11]): –37.6 cal/mol/deg; ITC heat response / specific interaction (recombinant human TK2 [2]; titrated with either dTTP-bound or dTTP-free TK2): no heat response |
| Nc1ccn([C@H]2C[C@H](O)[C@@H](COP(=O)(O)OP(=O)(O)OP(=O)(O)O)O2)c(=O)n1 [dCTP, deoxycytidine triphosphate] | – | – | – | – | – | – | – | – | – | – | ITC heat changes in the isothermogram (recombinant human TK2 [2]; dTTP-free enzyme): no heat changes |
| Nc1ccn([C@H]2C[C@H](O)[C@@H](COP(=O)(O)O)O2)c(=O)n1 [dCMP, deoxycytidine monophosphate] | – | – | 0.21 ± 0.02 | 19.74 ± 1.18 | – | – | 20–40% | caused quenching | 0.42 ± 0.03 | 4.42 ± 0.99 | – |

More lines, main results first:

| Kd (recombinant human TK2 [1]; [4]) [µM] | Kd (recombinant human TK2 [1]; [5]) [µM] | fa (fractional accessibility) (recombinant human TK2 [1]; [6]) | ΔFmax (recombinant human TK2 [1]; [7]) | fa (fractional accessibility) (recombinant human TK2 [1]; dTTP-free TK2, 21 °C) | ΔFmax (recombinant human TK2 [1]; [8]) | fractional initial accessible fluorescence (recombinant human TK2 [1]) | quenching of the fluorescence emission on addition of ligand (recombinant human TK2 [1]) | Ka (quenching constant of the accessible fraction) (recombinant human TK2 [1]; [6]) [μM^–1] | Kd (recombinant human TK2 [1]; [9]) [µM] | Structure (SMILES) | further results |
| --- | --- | --- | --- | --- | --- | --- | --- | --- | --- | --- | --- |
| – | 3.64 ± 1.02 | – | – | 0.22 ± 0.01 | 57.6 ± 2.9 | 20–40% | caused quenching | – | – | Cc1cn([C@H]2C[C@H](O)[C@@H](CO[P@](=O)(O)O[P@@](=O)(O)OP(=O)(O)O)O2)c(=O)[nH]c1=O [dTTP, deoxythymidine triphosphate] | Ki (TK2): 2.5 µM and ~2.5 µM; Kd (recombinant human TK2 [2]; Kd (dissociation constant), dTTP-free enzyme, 25 °C, Kd = 1/KB): 36 µM and 35.7 µM; binding constant (recombinant human TK2 [2]; dTTP-free TK2): 2.8 × 10^4 M^–1; ΔG (Gibbs free energy) (recombinant human TK2 [2]; dTTP-free enzyme, 25 °C): –6.0 ± 0.1 kcal/mol; ΔH (enthalpy changes) (recombinant human TK2 [2]; dTTP-free enzyme, 25 °C): 237.2 ± 0.2 kcal/mol; ΔS (entropy changes) (recombinant human TK2 [2]; dTTP-free enzyme, 25 °C): 816 cal/mol/deg |
| 6.94 ± 2.78 | – | 0.38 ± 0.04 | 12.77 ± 1.34 | – | – | 20–40% | caused quenching | – | – | Cc1cn([C@H]2C[C@H](N=[N+]=[N-])[C@@H](CO)O2)c(=O)[nH]c1=O [AZT, 3′-Azido-2′,3′-dideoxythymidine] | – |
| – | – | 0.21 ± 0.02 | 16.74 ± 0.53 | – | – | 20–40% | caused quenching | 0.79 ± 0.04 | 1.53 ± 0.28 | Cc1cn([C@H]2C[C@H](O)[C@@H](COP(=O)(O)O)O2)c(=O)[nH]c1=O [dTMP, deoxythymidine monophosphate] | – |
| 3.26 ± 1.01 | 13.3 ± 1.2 | 0.25 ± 0.01 | 21.95 ± 1.25 | 0.17 ± 0.02 | 69.7 ± 3.1 | – | caused quenching | 0.16 | – | Cc1cn([C@H]2C[C@H](O)[C@@H](CO)O2)c(=O)[nH]c1=O [dT, thymidine] | fa, fraction of the initial fluorescence accessible (recombinant human TK2 [1]; dTTP-bound TK2, modified Stern–Volmer equation): 25%; binding constant, times higher than that of dC (recombinant human TK2 [2]; ITC): 5 times; binding constant, times higher than that of dTTP (recombinant human TK2 [2]; ITC): 65 times; binding affinity, times higher than that of dC (recombinant human TK2 [2]; ITC, dTTP-bound enzyme): 3 times; Kd (recombinant human TK2 [2]; Kd1 (high affinity), dTTP-bound enzyme, two-site binding model): 0.55 µM; ΔG (Gibbs free energy) (recombinant human TK2 [2]; dTTP-bound enzyme, 25 °C): –7.1 ± 0.2 kcal/mol; ΔH (enthalpy changes) (recombinant human TK2 [2]; dTTP-bound enzyme, 25 °C): –72.7 ± 0.2 kcal/mol; ΔS (entropy changes) (recombinant human TK2 [2]; dTTP-bound enzyme, 25 °C): –220 cal/mol/deg; Kd (recombinant human TK2 [2]; read-out: Kd2 (lower affinity), dTTP-bound enzyme, two-site binding model): 6.13 µM |
| – | – | 0.24 ± 0.04 | 17.81 ± 0.99 | – | – | 20–40% | caused quenching | 0.14 ± 0.02 | 6.17 ± 1.35 | Cc1cn([C@H]2C[C@H](F)[C@@H](CO)O2)c(=O)[nH]c1=O [FLT, 3′-fluoro-2′,3′-dideoxythymidine] | – |
